Cav32 inh: blocks human Cav3.2 T-type calcium channel. O95180. 4% of 100,000 active. Cav3.2-expressing cells, Fluo-4 calcium fluorescence FDSS; hits give low values. B-score at 10 µM;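 active = single-dose well whose peak fluorescence ratio is a statistical outlier from its plate by either plate-standardised score or position-corrected B-score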
Phagocytosis inh: macrophage phagocytosis inhibition; J774A.1 macrophage IgG-bead phagocytosis, imaging; inhibition, % at 5 µM; 0.07% of 110,000 active;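 active = inhibition above the mean of the plate negative controls plus 5 SD, cut at about 13% in these data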;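 note: phagocytic index as fraction of beads internalized from green versus red external bead signal; plate controls were DMSO negative control for no effect and cytochalasin-D positive control for full effect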
HIV Rev-RRE inh: disrupts HIV-1 Rev binding to RRE RNA | P05866 | Rev peptide-RRE RNA binding, FRET | inhibition, % at 8 µM | 0.79% of 97,000 active;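 active = inhibition above the screen-wide mean plus 3 SD, cut at about 35% in these data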;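 note: 0% = median DMSO wells and 100% = median Neomycin B control wells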
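Material: labelled RRE RNA duplex and labelled Rev peptide / Buffer or medium: HEPES pH 7.5 salt buffer with EDTA / Compound dosing: single point, 8 µM final nominal compound concentration / Benchmarks: DMSO low control, neomycin B high control / Timing: 5 min preincubation and 15 min binding, 25 °C / Technique: FRET fluorescence readout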
Measles CPE: protection of cells from measles virus; Measles virus-infected cells, CPE protection, absorbance; protection (pct of control), % at 4 µM; 1.5% of 140,000 active; in the data active = protection mostly above about 24%, no sharp cut-off; inactive = mostly below about 26%
DAT uptake mod: changed human dopamine transporter uptake under cocaine IC80. Q01959. LLC-PK1 hDAT cells, [14C]-dopamine uptake with cocaine IC80; actives deviate in either direction. B-score at 10 µM. 1.3% of 110,000 active. AID 449768;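 active = Z score or B-score, a plate-position-corrected score, falls beyond the plate's 99.7% confidence bounds, in either direction; inactive = both scores lie inside the 99.7% bounds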;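 note: scored against the spread of the other compound wells on the same plate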
Pyk2 oligo antag: antagonists of human Pyk2 oligomerization; Q14289; Q293 cells, Pyk2 FERM NanoBiT luminescence; hits give low values; z-score (the deposit names both 25 µM and 10 µM); 0.83% of 99,000 active; AID 1347419;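 active = Z-score of -3 or lower, scaled per plate to the spread of control and sample wells; inactive = z-score above -3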;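 note: negative z-score means lost luminescence so less FERM oligomerization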
Target sequence (Q14289 whole entry, looked up): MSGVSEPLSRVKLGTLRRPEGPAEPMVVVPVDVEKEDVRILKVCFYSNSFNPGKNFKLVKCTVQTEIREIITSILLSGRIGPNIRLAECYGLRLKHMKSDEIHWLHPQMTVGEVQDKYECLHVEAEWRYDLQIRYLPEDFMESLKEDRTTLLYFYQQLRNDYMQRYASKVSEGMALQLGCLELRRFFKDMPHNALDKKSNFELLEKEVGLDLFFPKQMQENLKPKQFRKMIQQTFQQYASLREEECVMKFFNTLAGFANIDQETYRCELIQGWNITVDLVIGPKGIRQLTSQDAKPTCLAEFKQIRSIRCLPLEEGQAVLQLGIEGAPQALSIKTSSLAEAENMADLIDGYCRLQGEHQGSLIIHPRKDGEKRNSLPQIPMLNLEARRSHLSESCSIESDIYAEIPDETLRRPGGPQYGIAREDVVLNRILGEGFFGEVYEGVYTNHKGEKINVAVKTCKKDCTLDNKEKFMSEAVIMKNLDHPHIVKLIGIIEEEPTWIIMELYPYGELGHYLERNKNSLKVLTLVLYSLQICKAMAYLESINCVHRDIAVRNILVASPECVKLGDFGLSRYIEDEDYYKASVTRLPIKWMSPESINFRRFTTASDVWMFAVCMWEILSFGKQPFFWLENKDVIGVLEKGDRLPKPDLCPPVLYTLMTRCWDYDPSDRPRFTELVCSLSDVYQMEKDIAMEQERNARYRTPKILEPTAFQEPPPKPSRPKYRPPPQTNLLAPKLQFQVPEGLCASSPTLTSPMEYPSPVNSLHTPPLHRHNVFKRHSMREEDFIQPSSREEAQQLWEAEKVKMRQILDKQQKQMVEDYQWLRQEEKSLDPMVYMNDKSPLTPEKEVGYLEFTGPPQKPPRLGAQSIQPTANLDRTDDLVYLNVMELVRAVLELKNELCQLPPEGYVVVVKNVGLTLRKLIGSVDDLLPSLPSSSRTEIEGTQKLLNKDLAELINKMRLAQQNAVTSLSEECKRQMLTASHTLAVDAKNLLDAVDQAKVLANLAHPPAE
An asterisk follows results filed as active. An excerpt weighted towards active compounds, which were near 5.9% of everything screened.

Results for CCOC(=O)c1cnc(-n2nc(C)cc2C)nc1NCc1ccccc1 ?
Cav32 inh: -0.976; Phagocytosis inh: 6.4; HIV Rev-RRE inh: 12.6; Measles CPE: 6.1; DAT uptake mod: 0.964; Pyk2 oligo antag: -0.9

What do the screens show for `CCOc1ccccc1NC(=O)C(=O)/C=C(\O)c1cc(OC)ccc1OC`?
Cav32 inh: -9.6*; Phagocytosis inh: 0.0; HIV Rev-RRE inh: 1.0; Measles CPE: 5.3; DAT uptake mod: 0.855; Pyk2 oligo antag: -0.31

What do the screens show for `O=C1OCc2cccc3cccc1c23`?
Cav32 inh: 0.271; Phagocytosis inh: 1.1; HIV Rev-RRE inh: 11.5; Measles CPE: 2.5; DAT uptake mod: -0.517; Pyk2 oligo antag: 0.23

How did Cn1nc(-c2ccccc2F)c2cc(C(=O)Nc3ccc4c(c3)OCCO4)sc21 do in these assays?
Cav32 inh: -0.245; Phagocytosis inh: -0.2; HIV Rev-RRE inh: 7.7; Measles CPE: 7.9; DAT uptake mod: -3.69; Pyk2 oligo antag: -2.1

How did O=C(CSCC(=O)OCC(=O)c1ccc(Br)cc1)Nc1cccc2ccccc12 do in these assays?
Cav32 inh: -0.0339; Phagocytosis inh: -4.4; HIV Rev-RRE inh: 5.0; Measles CPE: 7.4; DAT uptake mod: -0.564; Pyk2 oligo antag: 0.79

What do the screens show for `CCSc1nc2c(c(=O)n1CC)SC(C)C2` (configuration not stated)?
Cav32 inh: -1.15; Phagocytosis inh: -1.9; Measles CPE: 3.4; DAT uptake mod: 0.0843; Pyk2 oligo antag: 0.29

Results for CN1CCc2nc(SCC(=O)Nc3cccc(F)c3)c(C#N)c(-c3cccs3)c2C1 ?
HIV Rev-RRE inh: 55.8*; Measles CPE: 2.6; DAT uptake mod: 2.06; Pyk2 oligo antag: -3.12*

Results for O=C1c2cc([N+](=O)[O-])cc3cc([N+](=O)[O-])cc(c23)C(=O)N1c1ccccn1 ?
Measles CPE: 6.2

What do the screens show for `Cc1nc2c(cnn2-c2ccccc2Cl)c(=O)n1-c1ccc(C(C)C)cc1`?
Cav32 inh: -6.22*; Phagocytosis inh: 0.3; HIV Rev-RRE inh: 6.7; Measles CPE: 9.9; DAT uptake mod: 0.983; Pyk2 oligo antag: -1.6

How did COc1cccc(-n2cnc3sc(C)c(C)c3c2=O)c1 do in these assays?
Phagocytosis inh: 1.1; Measles CPE: 5.5; Pyk2 oligo antag: -0.09

What do the screens show for `Cc1c(C)n(CC(O)CN2C(=O)c3ccccc3S2(=O)=O)c2ccccc12` (configuration not stated)?
Cav32 inh: -6.83*; Phagocytosis inh: 4.4; HIV Rev-RRE inh: 0.5; Measles CPE: 14.3; DAT uptake mod: 2.36; Pyk2 oligo antag: -0.38

How did Cc1c(C(=O)NCC2COc3ccccc3O2)oc2ccc(S(=O)(=O)N3CC(C)CC(C)C3)cc12 (configuration not stated) do in these assays?
Cav32 inh: -3.9*; Phagocytosis inh: -1.4; HIV Rev-RRE inh: 2.2; Measles CPE: 24.1; DAT uptake mod: 1.4; Pyk2 oligo antag: -0.5

How did Oc1ccc(-c2nccc(-c3cccs3)n2)cc1 do in these assays?
Cav32 inh: 0.00771; HIV Rev-RRE inh: 15.1; Measles CPE: 9.1; DAT uptake mod: 1.03; Pyk2 oligo antag: -1.95

Results for COc1ccc(NC(=O)CCn2nnc(-c3ccc(C)cc3)n2)cc1OC ?
Cav32 inh: 0.526; HIV Rev-RRE inh: 8.5; Measles CPE: 55.2*; DAT uptake mod: 0.754; Pyk2 oligo antag: 1.27

How did O=C(Cc1ccccc1)Nc1ccc(NC(=O)c2cccs2)c(Cl)c1 do in these assays?
Phagocytosis inh: -1.6; Measles CPE: 5.7

How did Cc1ccc(S(=O)(=O)Cn2nnnc2C(C)N2CCN(C(=O)c3ccco3)CC2)cc1 (configuration not stated) do in these assays?
Cav32 inh: 0.948; Phagocytosis inh: -0.3; HIV Rev-RRE inh: 1.9; Measles CPE: 55.8*; DAT uptake mod: 0.59; Pyk2 oligo antag: 0.8

What do the screens show for `O=C(/C=C/c1cccc(Cl)c1)c1nc2ccccc2[nH]1`?
Cav32 inh: 0.0778; HIV Rev-RRE inh: 10.0; Measles CPE: 57.9*; Pyk2 oligo antag: -1.43

Results for COC(=O)C(C#N)c1nc2ccccc2nc1N1CCCC1 (configuration not stated) ?
Cav32 inh: -2.29; Phagocytosis inh: -1.3; Measles CPE: 6.0; DAT uptake mod: -0.384; Pyk2 oligo antag: -0.23

How did C=CCOC(=O)C1=C[C@@H](c2coc3ccccc3c2=O)C[C@@H](OCCCCO)O1 do in these assays?
Cav32 inh: 0.754; DAT uptake mod: 2.82*

Results for Cn1cc(C(=O)c2ccc(Cl)cc2Cl)cc1C(=O)N/N=C(\N)COc1ccc(F)cc1 ?
Cav32 inh: -6.12*; HIV Rev-RRE inh: 11.3; Measles CPE: 7.7; DAT uptake mod: 1.94; Pyk2 oligo antag: -0.82

Results for Cc1nn(Cc2c(F)c(F)c(F)c(F)c2F)c(C)c1NC(=O)c1ccc(COc2ccccc2Cl)o1 ?
HIV Rev-RRE inh: 4.5; Measles CPE: 6.4; Pyk2 oligo antag: -0.46

Results for O=C(c1ccco1)N1CCN(C(=O)c2cc(-c3ccccc3)nc3ccccc23)CC1 ?
Cav32 inh: 0.342; HIV Rev-RRE inh: 5.5; Measles CPE: 4.5; DAT uptake mod: 0.17; Pyk2 oligo antag: -0.19

Results for CCOc1ccc(N2CC(C(=O)Nc3ccccc3OC)CC2=O)cc1 (configuration not stated) ?
Cav32 inh: -5.09*; HIV Rev-RRE inh: -2.2; Measles CPE: 8.1; DAT uptake mod: -0.254

How did CC1=C(C(=O)NCCN2CCN(C)CC2)C2(CCC(C)CC2)OC1=O (configuration not stated) do in these assays?
Cav32 inh: 0.438; Phagocytosis inh: -1.2; HIV Rev-RRE inh: 7.2; Measles CPE: 1.5; DAT uptake mod: -0.596; Pyk2 oligo antag: 1.27

Results for Cc1ccc(Cn2c(C3CCCN3c3nc(-c4cc(Cl)c(N)c(Cl)c4)cs3)nc3cc(Cl)c(Cl)cc32)cc1 (configuration not stated) ?
Cav32 inh: 0.946; DAT uptake mod: -2.18

Results for COc1ccc(Cn2nnnc2C(c2cccs2)N2CCCCCC2)cc1 (configuration not stated) ?
Cav32 inh: -4.13*; Phagocytosis inh: 0.8; HIV Rev-RRE inh: 4.9; Measles CPE: 0.7; DAT uptake mod: -1.6; Pyk2 oligo antag: -1.31

What do the screens show for `Cc1ccc(Nc2nnc(-c3ccc(N4CCOCC4)c([N+](=O)[O-])c3)c3ccccc23)cc1`?
Phagocytosis inh: -3.1; Measles CPE: 34.9*

Results for O=C(COc1ncnc2ccc(Br)cc12)NCc1ccc2c(c1)OCO2 ?
Cav32 inh: -3.52; Phagocytosis inh: -0.3; HIV Rev-RRE inh: 7.4; Measles CPE: 1.8; DAT uptake mod: -8.86*; Pyk2 oligo antag: -0.73

Results for Cc1ccc(C2=NN3C(C(=O)c4ccccc4)Oc4ccccc4C3C2)cc1 (configuration not stated) ?
Cav32 inh: -7.3*; Phagocytosis inh: 1.8; HIV Rev-RRE inh: 3.7; Measles CPE: 4.9; DAT uptake mod: 0.421; Pyk2 oligo antag: -0.84

What do the screens show for `CSc1sc(C(=O)O)c(C)c1C(C)=O`?
Cav32 inh: -1.47; Phagocytosis inh: 0.9; HIV Rev-RRE inh: 8.3; Measles CPE: 12.1; DAT uptake mod: -0.577; Pyk2 oligo antag: -0.43

How did CCN1C(=O)N(c2cccc3ccccc23)C(C)=CC1(C)C do in these assays?
Cav32 inh: -5.68*; HIV Rev-RRE inh: -4.3; Measles CPE: 5.4; DAT uptake mod: 0.0655; Pyk2 oligo antag: -0.78

How did CC(C)c1ccc(NC(=O)CN(Cc2ccccc2)S(C)(=O)=O)cc1 do in these assays?
Cav32 inh: -2.58; HIV Rev-RRE inh: 15.4; Measles CPE: 6.4; DAT uptake mod: 3*; Pyk2 oligo antag: -1.1

Results for CCn1c2ccccc2c2nnc(SCCCn3c(=O)[nH]c4ccccc43)nc21 ?
Cav32 inh: -1.07; Phagocytosis inh: 0.7; HIV Rev-RRE inh: -3.1; Measles CPE: 3.2; DAT uptake mod: 0.42; Pyk2 oligo antag: -3.47*
